The values below come from publication PMC6007964 (Biochemistry, 2018).

The structures appear in SMILES notation. Values after ≈ are worked out from the molar mass of the structure shown. Read-outs that look alike come from different tables or passages of the source. Some results are limits rather than exact numbers.

For orientation: IC50 means the midpoint of a concentration-inhibition curve. Usually Ki stands for the equilibrium dissociation constant of an inhibitor or competing ligand from its target. Low values mean higher affinity, high ones lower affinity. By MIC is commonly meant the lowest concentration that inhibits growth of the organism.

In experiment [1] the target is T1, VIM-2 (Escherichia coli, UniProt Q5U7L7). In words: IC50 assay, nitrocefin hydrolysis, 10 min preincubation. In kind it is biochemical.
For experiment [2], the target named is T2, NDM-1 (Klebsiella pneumoniae, UniProt C7C422). The experiment is described as above. In kind it is biochemical.
The target in experiment [3] is T3, L1 (Stenotrophomonas maltophilia, UniProt P52700). Described as above. It counts as biochemical, S. maltophilia.
The target of experiment [4] is T4, IMP-1 (Serratia marcescens, UniProt P52699). The experiment is described as above. In kind it is biochemical.
The test system of experiment [5] is K. pneumoniae UWB116 (NDM-1). The settings on record: NDM-1-producing K. pneumoniae clinical isolate, cited from earlier work.
The target in experiment [6] is T3, L1. In words: Ki determination, slow-binding progress curves with nitrocefin. It counts as biochemical, S. maltophilia. The method in brief: (§1)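 Enzyme was added to nitrocefin in excess, with inhibitor dilutions spanning the variable-rate range: IMP-1 60 pM with 25 μM nitrocefin, VIM-2 39.2 pM with 100 μM, NDM-1 600 pM with 15 μM, L1 308 pM with 50 μM. Buffer was 50 mM HEPES pH 7.2, 50 μg/mL BSA, 0.01% Triton X-100, read at 482 nm and 30 °C for 10 min. Progress curves gave kobs; a linear fit of kobs versus [I] gave k–0 and Kiapp, then Ki.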

Experiment [7] addresses T2, NDM-1. Described as above. In kind it is biochemical. Summed up: as §1
In experiment [8] the target is T1, VIM-2. The experiment is described as above. In kind it is biochemical. The method in brief: as §1
The target of experiment [9] is T4, IMP-1. Described as above. It counts as biochemical. Summed up:
as §1

A further experiment relates to P. putida #UWB24 (VIM-2). The experiment can be described thus: Meropenem MIC, broth microdilution, clinical strain. In kind it is cell-based. The settings on record: in the absence of inhibitor.
The subject of experiment [10] is non-MBL-producing C. freundii. The conditions noted are these: non-MBL-producing strain; cited from earlier work.
Experiment [11] relates to non-MBL-producing En. aerogenes. The settings on record: non-MBL-producing strain; cited from earlier work.
The test system of another experiment is C. freundii D571 NDM-1. In words: Meropenem MIC, broth microdilution. The settings on record: Citrobacter freundii, D571NDM1, read-out: Meropenem MIC. In kind it is cell-based. In general terms: In broth dilution the organism is exposed to a series of concentrations in liquid medium.
For a further experiment, the system named is K. pneumoniae Ecl8 NDM-1. In words: Meropenem MIC, broth microdilution. In kind it is cell-based. The settings on record: Klebsiella pneumoniae, ECL8NDM1, read-out: Meropenem MIC.
In experiment [12] the test system is S. maltophilia JKWZP (L1, L2). The experiment can be described thus: Meropenem MIC, broth microdilution, RND pump knockout strain. It counts as cell-based. The settings on record: Stenotrophomonas maltophilia, read-out: Meropenem MIC.
In experiment [13] the test system is E. coli MG1655 vector only. In words: Meropenem MIC, broth microdilution. It counts as cell-based. The settings on record: Escherichia coli, MG1655, read-out: Meropenem MIC.
The test system of experiment [14] is non-MBL-producing K. pneumoniae. The settings on record: non-MBL-producing strain; cited from earlier work.
In experiment [15] the test system is P. aeruginosa UWB41 (VIM-2). The experiment can be described thus: Meropenem MIC, broth microdilution, clinical strain. It counts as cell-based. The settings on record: Pseudomonas aeruginosa, read-out: Meropenem MIC.
Experiment [16] deals with P. aeruginosa UWB78 (VIM-2). Described as above. The settings on record: in the absence of inhibitor. It counts as cell-based.
For another experiment, the system named is E. coli MG1655 VIM-1. In words: Meropenem MIC, broth microdilution. In kind it is cell-based. The conditions noted are these: Escherichia coli, MG1655, read-out: Meropenem MIC.
Experiment [17] relates to En. aerogenes 15-8358A NDM-1. In words: Meropenem MIC, broth microdilution. In kind it is cell-based. The settings on record: Klebsiella aerogenes, read-out: Meropenem MIC.
The test system of another experiment is E. coli MG1655 NDM-1. In words: Meropenem MIC, broth microdilution. It counts as cell-based. The settings on record: Escherichia coli, MG1655, read-out: Meropenem MIC.
The test system of experiment [18] is S. maltophilia K279a (L1, L2). The experiment can be described thus: Meropenem MIC, broth microdilution, clinical strain. In kind it is cell-based. The conditions noted are these: Stenotrophomonas maltophilia, read-out: Meropenem MIC.
Another experiment concerns E. coli MG1655 IMP-1. In words: Meropenem MIC, broth microdilution. It counts as cell-based. The conditions noted are these: Escherichia coli, MG1655, read-out: Meropenem MIC.
The test system of experiment [19] is MBLs (VIM-2, NDM-1, IMP-1, L1). In words: IC50 assay, summary over the MBLs tested. It counts as biochemical.

T3 sequence (P52700 34-290): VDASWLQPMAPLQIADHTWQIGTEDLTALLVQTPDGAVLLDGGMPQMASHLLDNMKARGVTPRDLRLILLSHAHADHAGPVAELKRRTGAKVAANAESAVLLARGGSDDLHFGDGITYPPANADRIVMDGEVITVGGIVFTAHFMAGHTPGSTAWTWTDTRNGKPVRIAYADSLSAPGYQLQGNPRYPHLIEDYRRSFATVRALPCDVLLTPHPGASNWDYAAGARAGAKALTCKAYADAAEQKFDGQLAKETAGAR
T4 sequence (P52699 19-246, looked up): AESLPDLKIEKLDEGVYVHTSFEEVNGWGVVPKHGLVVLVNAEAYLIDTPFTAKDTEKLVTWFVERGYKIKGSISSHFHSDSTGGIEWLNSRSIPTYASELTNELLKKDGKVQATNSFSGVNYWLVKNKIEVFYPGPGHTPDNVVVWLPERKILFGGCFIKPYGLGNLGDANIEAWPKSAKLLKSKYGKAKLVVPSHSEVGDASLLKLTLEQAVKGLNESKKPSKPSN
T2 sequence (C7C422 29-270, looked up, species assumed): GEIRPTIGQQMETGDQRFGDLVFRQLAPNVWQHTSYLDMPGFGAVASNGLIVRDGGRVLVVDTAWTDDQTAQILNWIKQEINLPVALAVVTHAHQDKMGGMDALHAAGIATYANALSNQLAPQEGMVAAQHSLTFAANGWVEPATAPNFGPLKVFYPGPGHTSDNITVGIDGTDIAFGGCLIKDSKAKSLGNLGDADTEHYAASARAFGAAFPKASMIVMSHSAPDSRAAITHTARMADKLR

For `O=P(O)(O)Cc1ccccn1` [compound 4, (pyridin-2-ylmethyl)phosphonic acid], the half-maximal inhibitory concentration (IC50) on VIM-2 [1] was 171 µM; on NDM-1 [2], over 1000 µM; at L1 [3] it was over 1000 µM; on IMP-1 [4] it was over 100 µM.

In the case of `N[C@H](CN[C@H](CN[C@@H](CC(=O)O)C(=O)O)C(=O)O)C(=O)O` [AMA, aspergillomarasmine A], the figures for the “Meropenem MIC” value in experiment [5] (in the presence of 16 mg/L AMA) and in [5] (in the presence of 32 mg/L AMA) were 0.25 mg/L and under 0.125 mg/L, respectively.

For `Cc1cccc(C(=O)O)n1` [compound 2, 6-methylpicolinic acid], the IC50 at VIM-2 [1], against NDM-1 [2], on L1 [3] and against IMP-1 [4] was over 100 µM throughout.

As to `O=C(O)c1ccccn1` [compound 1, 2-picolinic acid], the 50% inhibitory concentration (IC50) against VIM-2 [1] is 32.2 µM; at NDM-1 [2] it was over 100 µM; against L1 [3], over 100 µM; on IMP-1 [4], over 100 µM.

Regarding `O=C(O)c1cccc(C(O)P(=O)(O)O)n1` (stereo not shown) [3b, 6-[hydroxy(phosphono)methyl]picolinic acid], the half-inhibitory concentration (IC50) on VIM-2 [1] came to 1.9 µM; on L1 [3] it was 2.05 µM; against IMP-1 [4], 7.2 µM. The inhibitory constant (Ki) on L1 [6] is 400 ± 100 nM; at NDM-1 [7], 78 ± 8 nM; on VIM-2 [8], 610 ± 40 nM; on IMP-1 [9], 1500 ± 100 nM. Further, on VIM-2 [8] (VIM-2), the “Dissociative t1/2 = 2 / k-0” value was found to be 6 min.

Consider `C[C@@H](O)[C@H]1C(=O)N2C(C(=O)O)=C(S[C@@H]3CN[C@H](C(=O)N(C)C)C3)[C@H](C)[C@H]12` [Meropenem], for which the “Meropenem MIC” value with P. putida #UWB24 (VIM-2) is recorded as 64 mg L^–1; in [10] it was 0.06 mg/L; in [11], 0.06 mg/L; in experiment [14], at most 0.25 mg/L; in experiment [16] it was 64 mg L^–1. Also, the MIC in the experiment on C. freundii D571 NDM-1 was 32 µg/mL (≈ 83.4 µM); in the experiment on K. pneumoniae Ecl8 NDM-1 it was over 256 µg/mL; in experiment [12] it was 32 µg/mL (≈ 83.4 µM); in experiment [13], under 0.25 µg/mL; in experiment [15], 128 µg/mL (≈ 334 µM); in the experiment on E. coli MG1655 VIM-1, 4 µg/mL (≈ 10.4 µM). The MIC in experiment [17] is 64 µg/mL (≈ 167 µM); in the experiment on E. coli MG1655 NDM-1 it was over 256 µg/mL; in experiment [18], 16 µg/mL (≈ 41.7 µM); in the experiment on E. coli MG1655 IMP-1, 16 µg/mL (≈ 41.7 µM).

Consider `O=C(O)c1cccc(C(N(Cc2ccccc2)C(=O)c2cccs2)P(=O)(O)O)n1` (stereo not shown) [3c, 6-[(N-benzyl-1-thiophen-2-ylformamido)(phosphono)methyl]picolinic acid], for which the IC50 against VIM-2 [1] was 0.464 µM; at NDM-1 [2], 0.306 µM; in [19] (read-out: IC50, range, against NDM-1, VIM-2 and IMP-1) it was 306 to 2910 nM; against L1 [3], 1.57 µM; on IMP-1 [4], 2.91 µM. Further, the Ki stood at 400 ± 100 nM on L1 [6], 34 ± 6 nM on NDM-1 [7], 38 ± 9 nM at VIM-2 [8] and 400 ± 200 nM at IMP-1 [9]. The “improved potency compared to 3a” value in experiment [19] (IC50, against NDM-1, VIM-2 and IMP-1) is reported as 1.2–2.8 fold. At L1 [3] (IC50, against L1), the “potency compared to 3a” value is reported as about 0.9 fold. Besides, the “Dissociative t1/2 = 2 / k-0” value at IMP-1 [9] (IMP-1) is given as 25 min.
